High-throughput results: PubChem, several laboratories
Most compounds without a hit are left out; they make up all but 5.5% or so of the library.
HePTP inh: inhibitors of human HePTP phosphatase; P35236; recombinant HePTP phosphatase activity, OD absorbance; inhibition, % at 20 µM; 110,000 tested, 0.64% active; in the data active = inhibition above about 50%;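 also: plate controls were vehicle for no effect and reference inhibitor for full effect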
Target sequence (P35236 whole entry, looked up): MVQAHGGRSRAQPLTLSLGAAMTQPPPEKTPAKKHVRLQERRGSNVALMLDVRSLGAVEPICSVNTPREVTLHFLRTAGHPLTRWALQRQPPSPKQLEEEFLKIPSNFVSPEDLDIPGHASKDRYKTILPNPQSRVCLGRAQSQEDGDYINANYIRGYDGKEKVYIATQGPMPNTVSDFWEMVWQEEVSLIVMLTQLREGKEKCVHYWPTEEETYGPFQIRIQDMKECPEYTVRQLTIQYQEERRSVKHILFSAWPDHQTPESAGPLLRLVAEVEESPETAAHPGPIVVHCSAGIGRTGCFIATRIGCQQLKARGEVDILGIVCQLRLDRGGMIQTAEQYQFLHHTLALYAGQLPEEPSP
PostGolgi yeast: growth inhibition of a yeast mutant, post-Golgi transport screen | post-Golgi transport phenotypic cell assay | inhibition, % at 10 µM | 98,000 tested, 0.9% active;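 also: yeast cells grown in 1536-well plates; yeast grown about 18 h at 30C before absorbance read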
tolC growth inh: blocks growth of E. coli BW25113 tolC mutant; 65,000 tested, 2.2% active; growth inhibition, % at 10 µM (by protocol); OD615;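 active = growth inhibition at or above a cutoff equal to the mean over every tested compound plus 3 SD, cut at about 60% in these data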;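 also: growth measured after 20 h incubation at 37 °C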
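test system = E. coli BW25113 ΔtolC::kan bacteria | medium = LB with kanamycin 50 µg/mL | signal = OD at 615 nm | schedule = 37 °C, 20 h exposure | evaluation = % inhibition of E. coli growth | compound dosing = one dose of 10 µM final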
PostGolgi ctrl: inhibits growth of the yeast control strain; efflux-deficient yeast background strain, growth absorbance A615, 16 h; inhibition, % at 10 µM; 98,000 tested, 5% active; AID 738
PLAP activator: activators of human placental alkaline phosphatase. P05187. purified PLAP enzyme, luminescent substrate read-out; active compounds read high. activation fold at 20 µM. 96,000 tested, 1.2% active; in the data active = activation fold above about 2
Ecoli WT expand: growth inhibitors of E. coli BW25113 wild type; OD600 absorbance; growth inhibition, % at 100 µM; 98,000 tested, 0.15% active;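 active = growth inhibition above about 50% at one test dose, limit read from the data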;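 also: growth measured after 20 h incubation at 37 °C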
* marks the source's active call; other numbers are inactive results; x = no result given. Rule as the data show it, unless noted: active = inhibition above about 30%; inactive = the rest.

SMILES | HePTP inh | PostGolgi yeast | tolC growth inh | PostGolgi ctrl | PLAP activator | Ecoli WT expand
CSc1nc(N)nc(SCC(=O)Nc2ccc(Cl)cc2)c1C#N | x | 5.9 | x | 14.3 | 0.9 | -4.0
Cc1cc(Br)ccc1NC(=O)CCN1C(=O)c2ccncc2C1=O | 5.0 | 8.6 | -10.2 | 32.7* | 1.2 | -4.0
COc1ccc(C2C=C(c3cccs3)Nc3nc(CCCO)nn32)cc1 (stereo not given) | -3.3 | 9.3 | -6.5 | 44.9* | 1.2 | -4.0
COc1ccc(Br)cc1C1N2CC3(C)CN1CC(C)(C2)C3=O (stereo not given) | -0.7 | 2.8 | x | 39.1* | 1.6 | 2.0
CCOc1cccc(-c2nnc(NC(=O)Nc3ccccc3)s2)c1 | 2.7 | x | x | x | x | x
O=C1NC(=Nc2ccc(F)cc2)SC1Cc1cccc(Cl)c1 (stereo not given) | 4.6 | x | x | x | x | x
Nc1n[nH]c2c1C1(CCCCC1)Cc1ccccc1-2 | -9.6 | 2.0 | 44.1 | 41.7* | 1.7 | 16.0
COc1ccc(N2CCN(CC(=O)Nc3cc(C)on3)CC2)cc1 | 0.1 | 8.9 | -15.9 | 5.3 | 1.3 | 3.0
CCCc1cc(=O)oc2cc(OCC(=O)c3ccc(F)cc3)ccc12 | -3.5 | x | x | x | x | x
O=C(CSCc1cccc(Cl)c1)N1CCN(Cc2ccc3c(c2)OCO3)CC1 | x | 47.6* | x | 28.2 | 1.8 | -1.0
COc1ccc2c(=O)c(-c3cnn(-c4ccccc4)c3)c(C)oc2c1 | x | 34.0* | x | 9.6 | 0.9 | 6.0
Cc1[nH]n(-c2ccccc2)c(=O)c1Sc1ccc(Cl)cc1 | x | -2.9 | x | 35.0* | 1 | 4.0
COc1ccc2[nH]cc(C3N4CC5(C)CN3CC(C)(C4)C5=O)c2c1 (stereo not given) | x | -9.2 | -14.3 | -3.0 | 1 | -1.0
CC(=O)CC1[C@@]2(C)CCCC(C)(C)C2CC[C@@]1(C)O (stereo not given in full) | 4.8 | x | x | x | x | x
N#Cc1c(N2CCN(C(=O)c3ccco3)CC2)nc(-c2ccccc2)c2c1CCCC2 | 1.6 | 52.0* | 53.2 | 22.7 | 1.5 | -7.0
COc1ccccc1Nc1nc2ccccc2[nH]1 | -5.3 | 18.2 | 14.8 | -3.3 | 1.1 | 16.0
CCc1ccc2[nH]c(=O)c(C(c3nnnn3CCOC)N3CCN(c4ccc(F)cc4)CC3)cc2c1 (stereo not given) | 6.9 | -0.6 | 77.9* | 4.7 | 1.3 | 0.0
COC(=O)C1=CNC=C(C(=O)OC)C1c1cc(OC)c(Br)cc1OC | 10.4 | x | x | x | x | x
COc1ccnc(Oc2ccc3ccccc3c2)c1C#N | x | -6.5 | x | 6.5 | 1 | 0.0
Cc1ccc(-n2nnnc2-c2cnc(-c3cccnc3)nc2C(F)(F)F)cc1 | x | 1.9 | x | 8.4 | 0.9 | 4.0
Cc1sc2nc(SCC(=O)NCCCn3ccnc3)[nH]c(=O)c2c1C | -3.3 | x | x | x | x | x
COc1ccccc1NC(=O)C(=O)N/N=C/c1cccc(OC)c1O | -13.1 | x | x | x | x | x
CC(CN1CCCCC1)C(=O)c1ccccc1 (stereo not given) | 5.0 | x | x | x | x | x
CCOC(=O)CN1C(=O)C(CC)Oc2ccccc21 (stereo not given) | 2.9 | 9.8 | -5.8 | 0.5 | 0.9 | 1.0
CCCCCCCCCC(=O)N/N=C/c1ccc(C)s1 | x | 8.2 | x | 32.7* | 0.8 | -2.0
SMILES | HePTP inh | PostGolgi yeast | tolC growth inh | PostGolgi ctrl | PLAP activator | Ecoli WT expand
O=C(CCCC(=O)N1CCCc2ccccc21)N1CCCc2ccccc21 | 7.4 | -6.7 | 15.8 | 4.4 | 1.5 | -9.0
CC(=O)c1ccc(N(C(C)=O)C2=C(N3CCCCC3)C(=O)c3ccccc3C2=O)cc1 | 6.0 | x | x | x | x | x
CCC(C)(C)n1nnnc1C(c1cc2cc3c(cc2[nH]c1=O)OCO3)N1CCN(C)CC1 (stereo not given) | 3.3 | 30.3* | -17.3 | 0.3 | 1.6 | 4.0
Cc1ccc(NCc2nc3ccccc3n2C)cc1 | 9.9 | -0.9 | 7.6 | 33.7* | 0.7 | 12.0
CCOc1ccccc1-c1cc(C(=O)N/N=C/c2ccc3c(c2)OCO3)c2ccccc2n1 | x | 52.8* | x | 91.6* | 0.6 | -6.0
O=c1cc(CO)oc(CN2CCN(c3cccc(C(F)(F)F)c3)CC2)c1O | x | 1.4 | x | 5.2 | 2.2* | 1.0
COC(=O)c1c(NC(=O)c2cncc(Br)c2)sc2c1CCC2 | -6.9 | x | x | x | x | x
O=C(Oc1cccc(Br)c1)c1cccnc1 | -4.7 | 12.0 | 0.5 | 33.5* | 1.1 | 18.0
Cc1cccc(OCC(=O)Nc2ccccc2N2CCN(C(=O)C(C)C)CC2)c1C | 4.2 | 2.9 | 56.0 | 41.6* | 0.9 | 8.0
Cc1ccc(N2C(=O)CC(Sc3nc4ccccc4s3)C2=O)cc1Cl (stereo not given) | 7.3 | x | x | x | x | x
O=C(COc1ccccc1)Nc1ccc(-c2nc3ccccc3s2)c(O)c1 | 46.2 | x | x | x | x | x
CC(C)c1ccc(C2/C(=C(/O)c3ccccc3)C(=O)C(=O)N2CC2CCCO2)cc1 (stereo not given) | -4.9 | x | x | x | x | x
COC(=O)c1[nH]c2ccc(C)cc2c1NS(=O)(=O)c1ccc(F)cc1 | 6.5 | 13.7 | 82.6* | -1.9 | 1.2 | -5.0
CC1=C(C(=O)OC2CCCC2)C(c2ccc(C)o2)C2=C(CC(c3cccs3)CC2=O)N1 (stereo not given) | -9.9 | 4.1 | 64.7* | 22.4 | 1.2 | -5.0
COc1ccc(CCN2CC(C(=O)NCc3ccco3)CC2=O)cc1OC (stereo not given) | x | -11.0 | x | 33.3* | 1.1 | 10.0
Cn1c(-c2ccccc2)c(-c2ccccc2)n(C)c1=O | -0.1 | x | x | x | x | x
COc1ccc(/C=C2\SC(=O)N(CC(=O)Nc3ccccc3Cl)C2=O)cc1 | -4.6 | x | x | x | x | x
CC(C)=C1C2C=CC1C1C(=O)N(c3ccc(C)c(C)c3)C(=O)C21 (stereo not given) | 5.0 | x | x | x | x | x
CC(C)c1ccc(CN(C(=O)C2COc3ccccc3O2)C2CCS(=O)(=O)C2)cc1 (stereo not given) | x | 0.6 | x | 63.1* | 1.3 | -2.0
CN(C)CCn1c(NC(=O)c2ccc(Cl)cc2)nc2ccccc21 | x | 7.4 | x | -3.6 | 2.3* | -10.0
Cc1sc2ncnc(N3CCN(CCOc4ccc(Cl)cc4)CC3)c2c1C | x | -5.1 | x | 35.4* | 1.8 | -19.0
COc1ccc(-n2nc3cc(C)c(NC(=O)COc4ccc(Cl)cc4C)cc3n2)cc1 | 2.6 | x | x | x | x | x
CCCCCC(=O)N/N=C/c1ccccc1 | -1.1 | x | x | x | x | x
Cc1nnc(SCC(=O)OC2CC(C)CCC2C(C)C)[nH]c1=O (stereo not given) | x | 4.2 | x | 9.8 | 1.4 | 1.0
Cc1oc2c(C)c(O)ccc2c(=O)c1-c1cnn(-c2ccccc2)c1 | x | 4.9 | x | 3.1 | 1.1 | 0.0
SMILES | HePTP inh | PostGolgi yeast | tolC growth inh | PostGolgi ctrl | PLAP activator | Ecoli WT expand
CCOC(=O)c1cc2c(nc1N)COC(C)(C)C2 | 2.6 | x | x | x | x | x
N#CC1=C(N)Oc2c(ccc3ccccc23)C1c1ccsc1 (stereo not given) | x | -2.2 | x | 49.0* | 0.8 | 7.0
CCOC(=O)c1nn(-c2ccccc2)c(=O)c(C#N)c1C | 10.4 | 3.7 | -11.2 | -1.2 | 1.1 | 4.0
COCCNC(=O)CSc1nc2cc3c(cc2c(=O)n1Cc1ccco1)OCO3 | x | 5.8 | x | -0.5 | 1.1 | 0.0
Cc1cc(C)nc(NC(=O)CSc2ccccn2)n1 | 2.4 | -0.6 | -12.5 | -13.3 | x | -8.0
CCc1c(C)sc(NC(=O)c2cccc(Br)c2)c1C(N)=O | 5.4 | x | x | x | x | x
O=C(CSc1nnc(-c2ccccc2F)n1C1CCCCC1)N1CCCC1 | 1.8 | 6.1 | 10.6 | 6.9 | 1.2 | 2.0
CCOC(=O)c1[nH]nc(-c2cc(CC)c(O)cc2O)c1-c1cscn1 | x | 9.8 | x | 8.7 | 2.1* | -2.0
